Assay results gathered from unrelated publications.
Target: Mitogen-activated protein kinase 9 (MAPK9, Homo sapiens, UniProt P45984)

SMILES | observed | action | method | concentration | endpoint | value
C=CC(=O)N1CCC[C@@H](n2nc(-c3ccc(Oc4ccccc4)cc3)c3c(N)ncnc32)C1 | enzyme activity | inhibitor | – | 1 µM | inhibition | 21%
N#Cc1ccc(NC(=O)Nc2ccccc2)cc1 | cell-free assay | – | competition with immobilised ligand | 25 µM | remaining binding | 100%
C#Cc1cnc(Nc2ccnc(CO)c2)nc1Nc1ccccc1S(C)(=O)=NC#N (stereo not drawn) | cell-free assay | – | – | 1 µM | remaining signal | 58%
C=CC(=O)N1CCC([C@@H]2CCNc3c(C(N)=O)c(-c4ccc(Oc5ccccc5)cc4)nn32)CC1 | enzyme activity | inhibitor | – | 1 µM | inhibition | 0%
COc1ccc2oc(-c3ccc4nc(N)oc4c3)c/c(=N\c3ccccc3NC(=O)CCN)c2c1 | binding | – | – | 1 µM | remaining binding | 98%
C[C@H]1CC[C@H](n2c3cnccc3c3cnc(Nc4ccc5c(n4)CCN(C(=O)CO)C5)nc32)CC1 | binding | – | competition with immobilised ligand | 1 µM | remaining binding | 2.6%
CCCCC(=O)Nc1ccc(-c2ccc3ncn(CCC)c(=O)c3c2)cn1 | binding | – | competition with immobilised ligand | 0.5 µM | remaining binding | 68%
Cc1ccc(NC(=O)c2ccnc(C(F)(F)F)c2)cc1-c1cc(OCCO)nc(N2CCOCC2)c1 | binding | – | competition with immobilised ligand | 1 µM | remaining binding | 83%
C1=C/COCc2cc(ccc2OCCN2CCCC2)Nc2nccc(n2)-c2cccc(c2)COC/1 | cell-free assay | – | – | 0.1 µM | remaining signal | 47%
